Data set [1] in a line: Chemical stability assessed as half life of degradation. The format is physicochemical. A digest of the protocol:
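Z-isomer formed by long-wavelength UV irradiation, then its thermal reisomerization to the E-form followed. First-order rate constant (h⁻¹) and Z-isomer half-life (h) derived.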

Data set [2] concerns the target T1, Membrane-bound transcription factor site-1 protease (Homo sapiens, UniProt Q14703).
T1 sequence (Q14703 whole entry): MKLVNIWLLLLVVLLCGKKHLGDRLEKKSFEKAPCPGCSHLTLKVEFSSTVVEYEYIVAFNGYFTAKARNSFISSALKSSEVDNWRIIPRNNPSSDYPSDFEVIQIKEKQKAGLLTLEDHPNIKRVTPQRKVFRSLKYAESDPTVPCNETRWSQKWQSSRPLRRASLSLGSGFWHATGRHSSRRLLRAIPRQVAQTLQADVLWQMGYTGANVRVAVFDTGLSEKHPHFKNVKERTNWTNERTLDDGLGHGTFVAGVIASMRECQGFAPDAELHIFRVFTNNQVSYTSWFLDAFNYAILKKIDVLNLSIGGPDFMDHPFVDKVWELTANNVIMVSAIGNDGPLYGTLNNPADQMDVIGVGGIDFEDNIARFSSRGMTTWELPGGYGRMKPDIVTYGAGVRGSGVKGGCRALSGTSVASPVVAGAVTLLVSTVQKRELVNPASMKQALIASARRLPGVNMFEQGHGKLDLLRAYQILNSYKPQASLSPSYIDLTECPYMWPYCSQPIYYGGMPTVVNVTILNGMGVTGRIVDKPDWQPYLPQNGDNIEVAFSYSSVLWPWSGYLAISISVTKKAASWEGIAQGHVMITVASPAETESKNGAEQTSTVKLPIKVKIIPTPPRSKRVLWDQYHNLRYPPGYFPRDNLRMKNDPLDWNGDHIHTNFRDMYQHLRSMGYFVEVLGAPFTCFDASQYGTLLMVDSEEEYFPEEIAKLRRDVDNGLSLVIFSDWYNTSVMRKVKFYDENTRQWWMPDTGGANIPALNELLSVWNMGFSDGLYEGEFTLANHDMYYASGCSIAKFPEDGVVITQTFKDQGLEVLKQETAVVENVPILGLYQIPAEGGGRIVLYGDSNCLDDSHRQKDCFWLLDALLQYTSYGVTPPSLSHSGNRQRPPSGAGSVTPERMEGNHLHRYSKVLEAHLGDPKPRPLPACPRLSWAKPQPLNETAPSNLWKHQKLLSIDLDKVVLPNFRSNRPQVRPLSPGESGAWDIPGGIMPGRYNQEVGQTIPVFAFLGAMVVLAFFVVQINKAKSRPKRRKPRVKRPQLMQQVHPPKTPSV
Briefly: Inhibition of human recombinant soluble Kexin isozyme 1. A digest of the protocol: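 Recombinant soluble human SKI-1 (activity normalized to 10 pmol Abz-peptide released per µL per h, 37 °C). Only the E-form was tested, at varying concentrations, with quenched fluorogenic Abz-Q-GPC251–263-Tyx substrate in Tris/Mes/2 mM CaCl2 buffer at 37 °C. RFU (ex 320/em 420 nm) were read from 0–6 h and converted to cleavage rates. Ki came from Dixon plots at 0.1, 0.05 and 0.025 mM substrate.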

Structures are written as SMILES.

For `O=C(COc1ccccc1/N=N/c1ccccc1OCC(=O)N[C@@H](Cc1ccccc1)C(=O)N[C@@H](Cc1ccccc1)C(=O)OCc1ccccc1)N[C@@H](Cc1ccccc1)C(=O)N[C@@H](Cc1ccccc1)C(=O)OCc1ccccc1`, the half-life in data set [1] was 28.9 h. On the same count and under the same terms, the result for `O=C(COc1ccccc1/N=N/c1ccccc1OCC(=O)NCC(=O)OCc1ccccc1)NCC(=O)OCc1ccccc1` reads 77 h. With `O=C(COc1ccccc1/N=N/c1ccccc1OCC(=O)N[C@@H](Cc1ccccc1)C(=O)O)N[C@@H](Cc1ccccc1)C(=O)O`, the Ki in data set [2] turned out to be 225 µM.

As for `CC(C)[C@H](NC(=O)COc1ccccc1/N=N/c1ccccc1OCC(=O)N[C@H](C(=O)OCc1ccccc1)C(C)C)C(=O)OCc1ccccc1`, in data set [2], the Ki amounted to 125 µM. Besides, in data set [1], the half-life is 31.5 h. Consider `CC(C)[C@H](NC(=O)COc1ccccc1/N=N/c1ccccc1OCC(=O)N[C@H](C(=O)O)C(C)C)C(=O)O`, for which, in data set [2], the Ki was 75 µM. In the case of `O=C(COc1ccccc1/N=N/c1ccccc1OCC(=O)N[C@@H](Cc1ccccc1)C(=O)N[C@@H](Cc1ccccc1)C(=O)O)N[C@@H](Cc1ccccc1)C(=O)N[C@@H](Cc1ccccc1)C(=O)O`, the inhibitory constant (Ki) in data set [2] was 140 µM. For the molecule `O=C(COc1ccccc1/N=N/c1ccccc1OCC(=O)N[C@@H](Cc1ccccc1)C(=O)OCc1ccccc1)N[C@@H](Cc1ccccc1)C(=O)OCc1ccccc1`, the Ki in data set [2] was found to be 11.8 µM. In data set [1], the half-life was 69.3 h. In the case of `O=C(O)CNC(=O)COc1ccccc1/N=N/c1ccccc1OCC(=O)NCC(=O)O`, the Ki in data set [2] came out at 265 µM.

(Values after ChEMBL document CHEMBL1177757, “C(2)-Symmetric azobenzene-amino acid conjugates and their inhibition of Subtilisin Kexin Isozyme-1” (Bioorg Med Chem Lett, 2010).)
